Laboratory results published in paper PMC4449736 (Science translational medicine, 2015).
Where a name gives a salt, the structure may show the parent alone.

What was measured:
[1] = assay type: in vivo, rhesus macaques (Macaca mulatta)
[2] = oral GSK744, humans; cited from earlier work
[3] = Plasma PK of GSK744 in Depo-Provera-treated female rhesus macaques; assay type: in vivo
Method in brief: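 Female Indian rhesus macaques received 30 mg Depo-Provera IM on weeks -3 and 2 and monthly IM injections of long-acting test compound (8 treated, 4 controls), with three intravaginal SHIV162P3 challenges. Plasma drug levels were followed per animal and expressed as multiples of PAIC90. Plasma SHIV RNA was tracked weekly for 24 weeks by real-time RT-PCR (sensitivity 40 copies/mL) to time first vRNA detection.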

UGT1A1, UGT1A9 = details: hepatic glucuronidation pathway; cited from earlier work
[4] = tested on: simian-human immunodeficiency virus (SHIV); details: cited from earlier work
[5] = tested on: single-cycle recombinant viruses with the integrase-coding regions of FG95 mutants; test: Susceptibility of single-cycle SIV recombinant viruses to GSK744 in TZM-bl cells; assay type: cell-based; details: Table S2
[6] = human studies, data limited; cited from earlier work
HIV = details: TDF alone, injection drug users; cited from earlier work

SMILES | mean cervical T:P ratio ([1]; Depo-Provera-treated female macaques, 50 mg/kg GSK744 LA) | GSK744 concentrations lower on average in cervical tissues than rectal tissues ([1]; Depo-Provera-treated female macaques, 50 mg/kg GSK744 LA monthly) | mean T:P ratio in unwashed rectal tissues ([1]; Depo-Provera-treated female macaques, 50 mg/kg GSK744 LA, no saline rinse) | Kp ([1]; female, Indian, rhesus monkey, cervical tissue / plasma, intramuscular, 50 mg/kg) | apparent terminal half-life (t1/2) [2] | plasma GSK744 concentration at first vRNA detection relative to PAIC90 ([3]; macaque FG95) | plasma GSK744 concentration at the time of challenges relative to PAIC90 ([3]; macaque FG95, three challenges) | plasma GSK744 concentration at first vRNA detection relative to PAIC90 ([3]; macaque FM26) | plasma GSK744 concentration at the time of challenges relative to PAIC90 ([3]; macaque FM26, three challenges) | metabolizing enzymes (UGT1A1, UGT1A9) | protection ([4]; GSK744 plasma concentrations >3x PAIC90) | efficacy ([4]; GSK744 plasma concentrations ≥1x PAIC90) | viral susceptibility to GSK744 ([5]; integrase E198G mutation (FG95, week 20)) | susceptibility to GSK744 in vitro ([5]; integrase P142S, I210V mutations (FG95, week 11)) | relative mucosal tissue penetration [6] | reduced HIV infection (HIV)
C[C@H]1CO[C@@H]2Cn3cc(C(=O)NCc4ccc(F)cc4F)c(=O)c(O)c3C(=O)N12 [GSK744] | 0.09 (range: below detection to 0.20) | 5 fold | 0.37 (range: 0.15 to 1.13) | ~0.1 | approximately 40 hours | < 1 x PAIC90 | 13.3–18.4 x PAIC90 | ≈ 2.2 x PAIC90 | 12.4–18.1 X PAIC90 | primarily by UGT1A1, with some involvement from UGT1A9 | 100% | 97% | did not decrease viral susceptibility | did not decrease susceptibility | penetrates cervical tissue slightly more efficiently than rectal tissue | –
CC(C)OC(=O)OCOP(=O)(CO[C@H](C)Cn1cnc2c(N)ncnc21)OCOC(=O)OC(C)C [TDF, tenofovir disoproxil fumarate] | – | – | – | – | – | – | – | – | – | – | – | – | – | – | – | 49%
